Consider 14 molecules from PMC3616288 (The EMBO Journal, 2013).

By Kd is commonly meant the constant that tells how readily two partners part at equilibrium. Low values mean tighter binding, high ones weaker binding.

Experiment [1] deals with S. cerevisiae β′-COP(1–814)/α-COP(642–818) dimer (S. cerevisiae) (UniProt P41811). The experiment is described as follows: ITC. (In general: In ITC the heat of successive injections is recorded.)
The target of experiment [2] is T1, α‐COP (Schizosaccharomyces pombe, UniProt Q96WV5, F197K/I192K/L181K/L185K/L196K).
T1 sequence (Q96WV5 1-327 L181K/L185K/I192K/L196K/F197K): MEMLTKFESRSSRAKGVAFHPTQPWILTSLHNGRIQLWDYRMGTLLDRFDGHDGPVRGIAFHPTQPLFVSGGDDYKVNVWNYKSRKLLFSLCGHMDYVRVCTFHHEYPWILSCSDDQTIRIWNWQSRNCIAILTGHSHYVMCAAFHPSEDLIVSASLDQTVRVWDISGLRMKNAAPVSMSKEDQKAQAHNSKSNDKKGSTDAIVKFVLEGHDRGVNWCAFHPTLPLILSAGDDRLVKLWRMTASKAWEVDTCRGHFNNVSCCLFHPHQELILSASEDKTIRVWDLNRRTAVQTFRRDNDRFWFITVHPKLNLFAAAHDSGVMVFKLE
In words: Isothermal calorimetry. In kind it is binding, S. pombe. Particulars: from ITC Kd values for α‐COP and β′‐COP. In a few lines: (§1)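 Synthetic peptides and protein were dialysed overnight into the same 20 mM Tris–HCl pH 7.5, 150 mM NaCl. α-COP target: quintuple-mutant S. pombe α-COP(1–327), His-Smt3-tagged, E. coli-expressed, tag cleaved. β′-COP target: S. cerevisiae β′-COP(1–814)/α-COP C-terminal fragment dimer from Hi-5 insect cells. Ratios are taken from the Kd values.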

Experiment [3] concerns the target T2, β′‐COP (Saccharomyces cerevisiae, UniProt P41811).
T2 sequence (P41811 1-814): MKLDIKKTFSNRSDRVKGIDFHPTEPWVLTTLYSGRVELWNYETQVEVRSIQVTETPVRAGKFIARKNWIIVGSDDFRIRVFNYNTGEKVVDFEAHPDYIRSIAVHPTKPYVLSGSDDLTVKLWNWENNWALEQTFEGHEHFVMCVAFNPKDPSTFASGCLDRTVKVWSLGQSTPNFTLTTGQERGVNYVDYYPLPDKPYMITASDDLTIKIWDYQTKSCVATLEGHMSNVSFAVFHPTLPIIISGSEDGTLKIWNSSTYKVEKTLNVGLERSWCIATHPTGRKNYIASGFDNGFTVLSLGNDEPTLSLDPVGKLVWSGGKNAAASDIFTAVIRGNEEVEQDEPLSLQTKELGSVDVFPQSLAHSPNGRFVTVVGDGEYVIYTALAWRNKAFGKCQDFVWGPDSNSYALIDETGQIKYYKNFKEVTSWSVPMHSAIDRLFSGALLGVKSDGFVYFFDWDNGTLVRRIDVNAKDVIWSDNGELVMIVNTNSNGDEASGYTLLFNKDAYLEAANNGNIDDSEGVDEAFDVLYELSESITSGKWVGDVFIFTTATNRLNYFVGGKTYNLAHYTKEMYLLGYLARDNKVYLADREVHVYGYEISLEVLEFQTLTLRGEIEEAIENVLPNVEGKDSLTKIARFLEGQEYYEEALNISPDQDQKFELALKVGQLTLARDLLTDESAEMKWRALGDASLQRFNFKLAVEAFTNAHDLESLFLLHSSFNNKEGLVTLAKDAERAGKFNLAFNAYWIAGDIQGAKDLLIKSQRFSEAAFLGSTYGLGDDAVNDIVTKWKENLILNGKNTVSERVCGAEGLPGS
T2 sequence (P53622 642-818 partner limits assumed): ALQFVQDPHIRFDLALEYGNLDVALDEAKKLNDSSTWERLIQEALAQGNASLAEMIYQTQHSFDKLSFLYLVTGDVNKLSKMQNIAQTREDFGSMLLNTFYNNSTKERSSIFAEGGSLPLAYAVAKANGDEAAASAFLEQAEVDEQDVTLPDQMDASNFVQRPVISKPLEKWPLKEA
The experiment is described as follows: Isothermal calorimetry. In kind it is binding, S. cerevisiae. Particulars: ITC; relative to TFKKTN (yWbp1) peptide. The gist of the method: as §1

The target in experiment [4] is T3, S. cerevisiae β′-COP(1–814)/α-COP(642–818) dimer (S. cerevisiae, UniProt P41811 1-814; P53622 642-818).
T3 sequence (looked up) 1: T2 sequence (P41811 1-814)
T3 sequence (looked up) 2: T2 sequence (P53622 642-818 partner limits assumed)
The experiment is described as follows: pull-down.

The target of experiment [5] is T4, S. cerevisiae α-COP(1–818)/β′-COP(651–814) dimer (S. cerevisiae, UniProt P53622 1-818; P41811 651-814).
T4 sequence (looked up) 1: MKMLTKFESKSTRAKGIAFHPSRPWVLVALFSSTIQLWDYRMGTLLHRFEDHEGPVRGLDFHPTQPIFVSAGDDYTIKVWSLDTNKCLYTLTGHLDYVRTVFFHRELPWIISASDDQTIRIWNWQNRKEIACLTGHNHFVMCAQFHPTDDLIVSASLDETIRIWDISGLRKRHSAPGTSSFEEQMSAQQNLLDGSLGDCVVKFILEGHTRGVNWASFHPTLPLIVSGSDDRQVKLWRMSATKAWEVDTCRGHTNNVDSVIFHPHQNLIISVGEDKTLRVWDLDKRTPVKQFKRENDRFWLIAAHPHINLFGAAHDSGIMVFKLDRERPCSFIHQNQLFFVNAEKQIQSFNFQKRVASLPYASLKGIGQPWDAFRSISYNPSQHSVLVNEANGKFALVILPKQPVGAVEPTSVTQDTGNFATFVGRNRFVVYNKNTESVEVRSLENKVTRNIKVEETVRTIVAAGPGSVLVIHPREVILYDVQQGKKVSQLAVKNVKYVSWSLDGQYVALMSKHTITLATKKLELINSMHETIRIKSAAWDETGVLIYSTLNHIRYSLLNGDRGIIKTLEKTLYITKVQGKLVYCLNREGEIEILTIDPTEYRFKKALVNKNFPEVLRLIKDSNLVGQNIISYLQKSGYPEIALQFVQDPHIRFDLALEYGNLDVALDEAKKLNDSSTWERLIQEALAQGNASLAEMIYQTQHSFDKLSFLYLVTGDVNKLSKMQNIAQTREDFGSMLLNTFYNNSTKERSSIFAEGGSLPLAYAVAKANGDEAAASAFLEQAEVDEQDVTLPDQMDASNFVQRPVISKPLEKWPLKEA
T4 sequence (looked up) 2: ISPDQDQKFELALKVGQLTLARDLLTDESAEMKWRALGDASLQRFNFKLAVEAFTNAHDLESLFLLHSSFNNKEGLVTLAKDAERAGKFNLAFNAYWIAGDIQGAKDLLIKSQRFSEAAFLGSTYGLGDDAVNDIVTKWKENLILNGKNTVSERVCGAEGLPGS
The experiment is described as follows: pull-down.

For experiment [6], the target named is T3, S. cerevisiae …. In words: ITC.
Experiment [7] has as its target T5, S. cerevisiae β′-COP N-terminal β-propeller domain (residues 1–301) (S. cerevisiae, UniProt P41811 1-301).
T5 sequence (looked up): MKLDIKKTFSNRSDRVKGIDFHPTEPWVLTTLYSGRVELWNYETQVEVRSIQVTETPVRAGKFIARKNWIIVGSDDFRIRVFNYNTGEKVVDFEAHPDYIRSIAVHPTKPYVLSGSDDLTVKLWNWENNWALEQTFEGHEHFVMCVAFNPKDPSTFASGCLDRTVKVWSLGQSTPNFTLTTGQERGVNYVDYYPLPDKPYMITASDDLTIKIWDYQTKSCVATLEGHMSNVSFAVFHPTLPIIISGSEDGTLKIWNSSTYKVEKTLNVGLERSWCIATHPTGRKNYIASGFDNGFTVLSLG
In words: crystal structure.

Turning to yeast Wbp1 variant peptide TFKKSN, the fold tighter binding than KKTN in experiment [1] was 1.8 fold. Take TFKKSN: in experiment [2], the “ratio of affinities of α‐COP and β′‐COP: factor by which the motif favours α‐COP” value came to 2.2. Moreover, the “binds more tightly than KKTN to β′‐COP by a factor” value in experiment [3] is given as 1.8 fold.

B1: GST fused to the cytoplasmic region of Emp47p (KxKxx motif) (domain or fragment, yeast, UniProt P43555 434-445, looked up)
chain: RIRQEIIKTKLL
For B1, the binding result in experiment [4] and in experiment [5] was “binds” each time.

B2: GST fused to the cytoplasmic region of p25 (KKxx motif) (domain or fragment, UniProt Q9BVK6 223-235, looked up)
chain: RHLKSFFEAKKLV
For B2, the binding result in experiment [4] and in experiment [5] was “binds” each time.

B3: adenoviral E19 protein peptide RRSFIDEKKMP (peptide)
peptide: RRSFIDEKKMP
Molecule B3 yielded a dissociation constant Kd in experiment [6] of 49 µM.

B4: Scyl1 peptide GARKLD (peptide)
peptide: GARKLD
B4 returned a Kd in experiment [6] of 20.4 µM.

B5: Insig-2 peptide AEKSHQE (peptide)
peptide: AEKSHQE
With B5, the binding result in experiment [6] and in experiment [7] was “binds” each time.

B6: Insig-1 peptide PEKPHSD (peptide)
peptide: PEKPHSD
Turning to B6, the binding result in experiment [6] and in experiment [7] was “binds” each time.

B7: Emp47p peptide IKTKLL (peptide)
peptide: IKTKLL
B7 displayed a dissociation constant Kd in experiment [6] of 22.5 µM.

B8: human Wbp1 (OST48) peptide EKEKSD (peptide)
peptide: EKEKSD
In experiment [6], B8 returned a Kd of 3.4 µM.

B9: p25 peptide FEAKKLV (peptide)
peptide: FEAKKLV
The molecule B9 registered a Kd in experiment [6] of 27.7 µM.

B10: porcine epidemic diarrhoea virus spike protein peptide FEKVHVQ (peptide)
peptide: FEKVHVQ
As for B10, in experiment [7], the binding result is recorded as “binds”.

B11: GST fused to the cytoplasmic region of adenoviral E19 protein (KKxx motif) (domain or fragment, adenovirus, UniProt P68978 145-159, looked up)
chain: KYKSRRSFIDEKKMP
With B11, the binding result in experiment [4] and in experiment [5] was “binds” throughout.

B12: yeast Wbp1 peptide TFKKTN (peptide)
peptide: TFKKTN
As to B12, the Kd in experiment [6] worked out at 171 µM.
